High-throughput results from PubChem.
This excerpt belongs to a sample that is enriched for hits.
RORa inhibitor: RORA (human) inhibition. P35398. CHO-K1 Gal4-RORA LBD luciferase reporter, luminescence. inhibition, % at 10 µM. 65,000 compounds, 0.43% hits;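 active means inhibition above the mean of all tested compounds plus 3 SD, cut at about 52% in these data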
Target sequence (P35398 whole entry, looked up, the tested form may be a part): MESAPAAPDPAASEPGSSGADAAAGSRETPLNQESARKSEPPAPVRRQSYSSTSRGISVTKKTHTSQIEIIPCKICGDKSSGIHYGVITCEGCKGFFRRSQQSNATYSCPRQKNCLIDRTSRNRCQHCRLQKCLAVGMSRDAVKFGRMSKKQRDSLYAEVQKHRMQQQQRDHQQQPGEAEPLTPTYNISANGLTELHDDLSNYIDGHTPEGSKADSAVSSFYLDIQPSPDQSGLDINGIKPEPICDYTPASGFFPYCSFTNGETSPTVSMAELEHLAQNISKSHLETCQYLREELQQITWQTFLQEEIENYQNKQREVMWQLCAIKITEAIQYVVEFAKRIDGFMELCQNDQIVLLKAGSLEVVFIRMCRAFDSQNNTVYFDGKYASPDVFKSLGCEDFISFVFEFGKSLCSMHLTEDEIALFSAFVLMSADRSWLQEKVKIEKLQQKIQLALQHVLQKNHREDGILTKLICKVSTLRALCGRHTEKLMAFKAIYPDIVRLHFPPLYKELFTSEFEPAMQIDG
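Test system – CHO-K1 Gal4-RORA LBD luciferase reporter cells · Schedule – 20 h at 37 °C · Signal – luminescence from basal luciferase reporter expression · Measure – percent inhibition of basal reporter luminescence, control-normalized · Control set – -RORA mock-transfected DMSO wells 100%, +RORA DMSO wells 0%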
Of the large screens only hits and unclear results are named; the others gave an inactive call.

Cc1ccccc1Cn1ccc(NC(=O)c2onc(C)c2Cl)n1	none
Cc1ccc(-c2nc(-c3ccccn3)no2)cc1Cl	RORa inhibitor 81
COc1cccc(NC(=O)CNC(C)CCC(C)C)c1 (centres undefined)	none
Cc1cccc2cc(COC(=O)C(C)C)c(=O)[nH]c12	none
O=C(NC1CCCc2ccccc21)C1CCN(c2c(N3CCCC3)c(=O)c2=O)CC1 (centres undefined)	none
COc1cccc(NC(=O)Cn2c(SCC(=O)N3CCOCC3)nc3ccccc32)c1	none
Cc1ccc(-c2nc(CS(=O)CC(=O)NCc3ccccc3)c(C)o2)cc1 (centres undefined)	none
Cc1ccc(-c2noc(CCC(=O)NCc3ccc4c(c3)OCO4)n2)cc1	none
CCCN1Cc2cccc(C(=O)NCc3cccs3)c2C1=O	none
COc1ccc(NC(=O)Nc2cccc(OC)c2)cc1	none
CC1CCN(C(=O)CN2C(=O)C(C)(C)Oc3ccc(C(=O)NC4CCCC4)cc32)CC1	none
Cc1cc(C(=O)CN2C(=O)c3ccccc3S2(=O)=O)c(C)n1CC1CCCO1 (centres undefined)	RORa inhibitor 62
CCOC(=O)c1cnc(SCC(=O)c2ccccc2)nc1N	none
NC(=O)C1(N2CCCCC2)CCN(C(=O)Nc2ccccc2C(F)(F)F)CC1	none
Cc1nc2nc(COc3ccccc3)[nH]n2c(=O)c1Cl	none
O=C(NCCCn1ccnc1)c1csc2ccccc12	none
Cc1ccc(-n2c(SCC(=O)Nc3ccc4cn[nH]c4c3)nnc2-c2ccco2)cc1	none
COc1ccc(C(=O)NC(=O)Nc2cc(C)ccn2)cc1	RORa inhibitor 70
Cc1ccc(C)c(-n2c(Cc3cc(=O)[nH]c(=O)[nH]3)nnc2SCC(=O)NCC2CCCO2)c1 (centres undefined)	none
Cc1cccc2cc3c(nc12)SC(=NCC1CCCO1)N(Cc1ccco1)C3 (centres undefined)	RORa inhibitor 55
CC1CCN(c2nc3c(c(=O)n(C)c(=O)n3C)n2Cc2ccccc2)CC1	none
Nc1nc(N)c2sc3nc4c(cc3c2n1)CCC4	none
Cc1cccc(NC(=O)Nc2ccc(C#N)cc2)n1	RORa inhibitor 60
CN(C)c1ccc(-c2ccccc2)nn1	none
CCN(C(=O)c1cn(CC)c(=O)c2cc(OC)c(OC)cc12)c1ccccc1C	none
O=S(=O)(NCc1ccc(Cl)cc1)c1cnc[nH]1	none
O=C(Nc1ccon1)c1cccc(C(F)(F)F)c1	none
CCOC(=O)C1CCN(S(=O)(=O)C(F)(F)c2nc3ccccc3s2)CC1	none
Clc1ccc(OCc2nnc(-c3ccccc3Br)o2)c(Cl)c1	none
CC(NC(=O)Nc1nnc(C(F)(F)F)s1)(C(F)(F)F)C(F)(F)F	RORa inhibitor 94
CCOC(=O)C1=Nc2ccccc2C1=[N+]=[N-]	RORa inhibitor 76
COc1ccc(C(=O)Nn2c(SCC(=O)NCc3ccco3)nc3ccccc3c2=O)cc1	RORa inhibitor 59
Cc1cccc(-c2noc(Cc3ccc(Cl)cc3)n2)c1	none
O=C(CCN1c2ccccc2Sc2ccccc21)OCC(=O)N1CCN(C(=O)c2ccco2)CC1	none
O=S(=O)(NC1CCCCCC1)c1cccc2cccnc12	none
COc1ccc(CNC(=O)CS(=O)Cc2nc(-c3ccc(C)cc3)oc2C)cc1 (centres undefined)	none
COc1ccc(NC(=O)C(c2ccc(C)cc2)N(C)C(=O)c2cnccn2)cc1 (centres undefined)	none
CCCCOCCCNC(=O)c1c(-c2ccccc2)noc1C	none
COc1ccc(S(=O)(=O)Cc2ccc(C(=O)NCc3ccc(F)cc3)o2)cc1	none
CC(=O)CC1OC(=O)C(Br)=C1NCc1ccccc1 (centres undefined)	RORa inhibitor 63
Cc1cc(C(=O)Nc2ccccn2)no1	none
Cc1cc(NC(=O)CSc2ncnc3ccccc23)no1	none
Cc1nn(CC(=O)Nc2nnc(CC(=O)N3CCCC3)s2)c(=O)c2ccccc12	none
Cc1cc(/C=N/n2cnnc2)c(C)n1-c1ccc(OCc2ccc(F)cc2)cc1	RORa inhibitor 70
COc1ccc(C2=Nn3c(nnc3-c3ccccc3OC)SC2)cc1OC	RORa inhibitor 55
C=C(C)Cn1c(N2CC(C)CC(C)C2)nc2c1c(=O)[nH]c(=O)n2C (centres undefined)	none
Cc1ccc(-c2nc(-c3ccccn3)no2)cc1	RORa inhibitor 90
CC1CCc2cc(F)cc3c(O)c(C(=O)Nc4cnccn4)c(=O)n1c23 (centres undefined)	none
COc1ccc(-c2nc(CSCC(=O)NCc3ccco3)c(C)o2)cc1	RORa inhibitor 72
COc1ccc(-c2nnc(SCC(=O)Nc3ncc(C)s3)n2-c2ccccc2)cc1OC	none
O=C1CCn2nc(-c3ccc(Cl)cc3)cc2N1	none
CC1CCCN(c2ncnc3c2cnn3-c2ccc(Cl)cc2)C1 (centres undefined)	RORa inhibitor 84
O=C(O)c1ccccc1C(=O)Nc1ccccn1	none
Cc1ccc(NCc2nnc(SCC(=O)N3CCCc4ccccc43)o2)c(C)c1	none
COc1cccc2c1C(=O)c1c(O)c3c(c(O)c1C2=O)C[C@@](O)(C(C)=O)C[C@@H]3O[C@H]1C[C@H](N)[C@H](O)[C@H](C)O1	RORa inhibitor 78
Clc1ccc(-n2ncc3c(NCC4CCCO4)ncnc32)cc1 (centres undefined)	none
COC(=O)CCC(=O)Nc1cccc(Br)c1	none
Cc1cccc(N(Cc2cc3ccccc3[nH]c2=O)C(=O)c2ccco2)c1C	none
Cc1cccc2c1NC(C)CC2C (centres undefined)	none
Cc1nnc(SCc2ccccc2Cl)n1CC1CCCO1 (centres undefined)	none
Cc1cccc(-n2ncc3c(N4CCC5(CC4)OCCO5)ncnc32)c1	none
O=C(O)c1cccc(S(=O)(=O)N2CCSCC2)c1	none
COc1ccc(-c2noc(-c3ccccc3Cl)n2)cc1OC	none
COC(=O)CSc1nnc2c(C)cc3cc4c(cc3n12)OCCO4	none
c1ccc(CC2CCN(Cc3nc(-c4ccccc4)no3)CC2)cc1	none
c1ccc(-n2ncc3c(NC4CCCCCC4)ncnc32)cc1	none
COc1cc2c(cc1OC)C(=NCCC(=O)O)NC(C)(C)C2	none
Clc1cc(Cl)c(OCc2nc(-c3ccccn3)no2)cc1Cl	none
CC1CC(C)CN(c2ncnc3c2cnn3-c2ccc(Cl)cc2)C1 (centres undefined)	none
N#CC(C#N)=c1ccc2c(c1)NC1(CCCCC1)N=2	RORa inhibitor 58
CC(C)(C)c1ccc(OCc2nc(-c3ccccn3)no2)c(Br)c1	none
O=C1COc2ccc(OCc3ccc(F)cc3)cc21	none
COc1ccc(C(O)P(=O)(O)CCc2ccccc2)cc1 (centres undefined)	none
COc1cccc(NC(=O)CSc2nnc(-c3cc(C)n(-c4ccccc4)c3C)o2)c1	RORa inhibitor 71
COC(=O)c1cccc(NC(=O)Cn2nnc3ccccc32)c1	none
CCOC(=O)c1cnn(-c2ccccn2)c1N	none
CN(C)S(=O)(=O)n1cnc(-c2ccccc2)c1-c1ccccc1	none
Cc1occc1-c1nnc(SCC(=O)N2c3ccccc3CCc3ccccc32)n1C	none
O=C(O)c1cccc(N2CCCC2)c1	none
c1ccc(CCCc2nc(-c3ccccn3)no2)cc1	none
Cc1ccnc(NC(=O)Nc2ccc(F)cc2)c1	none
O=C(NC1CCCC1)C1C2C=CC(C2)C1C(=O)N1CCOCC1 (centres undefined)	none
N#Cc1c(NC(=O)COC(=O)C2CC3C=CC2C3)oc(-c2ccccc2)c1-c1ccccc1 (centres undefined)	none
C=CCOc1nc2c(c(=O)n(C)c(=O)n2C)n1Cc1ccc(Cl)cc1	RORa inhibitor 58
Cc1cc(C)cc(-n2cc3c(=O)n(C)c(=O)n(C)c3c2)c1	none
